ChEMBL document CHEMBL5678801, “A benzothiophene inhibitor of mitogen-activated protein kinase-activated protein kinase 2 inhibits tumor necrosis factor alpha production and has oral anti-inflammatory efficacy in acute and chronic models of inflammation” (J Pharmacol Exp Ther, 2010)

Assays:
[1] = biological target: MAP kinase-interacting serine/threonine-protein kinase 2 (Homo sapiens, UniProt Q9HBH9); test: Inhibition of recombinant MNK2 (unknown origin) using KKKALSRQLSVAA as substrate incubated for 1 hr followed by substrate addition in presence of ATP
Chain of MAP kinase-interacting serine/threonine-protein kinase 2 (Q9HBH9 whole entry): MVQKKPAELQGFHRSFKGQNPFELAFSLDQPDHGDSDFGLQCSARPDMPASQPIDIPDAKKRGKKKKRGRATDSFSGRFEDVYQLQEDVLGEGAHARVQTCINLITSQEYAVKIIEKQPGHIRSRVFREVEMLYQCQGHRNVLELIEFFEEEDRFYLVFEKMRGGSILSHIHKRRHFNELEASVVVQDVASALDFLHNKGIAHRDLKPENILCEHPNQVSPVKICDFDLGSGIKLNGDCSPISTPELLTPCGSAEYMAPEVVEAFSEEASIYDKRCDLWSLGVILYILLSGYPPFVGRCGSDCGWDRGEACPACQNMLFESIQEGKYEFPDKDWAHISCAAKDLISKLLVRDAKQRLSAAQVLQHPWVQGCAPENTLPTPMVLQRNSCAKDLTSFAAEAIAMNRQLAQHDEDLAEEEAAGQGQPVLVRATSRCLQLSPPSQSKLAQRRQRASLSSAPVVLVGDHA
Summary of the method: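 Recombinant MAPKAP kinase was first activated with activated p38α (1:50 molar ratio) and 250 μM ATP for 1 hr at 30°C. Activity was then assayed at Km(app) MgATP by ion-exchange separation of 33P-labeled product peptide. IC50 was taken from duplicate experiments.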

[2] = Inhibition of recombinant 6 his tagged N/C-terminal MSK1 (367 to 802 residues)/MSK2 (351 to 772 residues) (unknown origin) expressed in baculovirus infected Sf9 insect cells using KKKALSRQLSVAA as substrate incubated for 1 hr followed by substrate addition in presence of ATP; set-up: species or system Homo sapiens
Summary of the method: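 MAPKAP family kinases were activated by p38α (1:50 molar, 250 μM ATP, 1 h, 30°C). Assays ran in 20 mM HEPES pH 7.5, 10 mM MgCl2, 1 mM DTT, 0.01% BSA, 0.0005% Tween-20, at MgATP fixed at each enzyme's Km(app). The 33P-labelled product peptide was separated by ion exchange. Duplicate experiments. MSK1 (367-802) and MSK2 (351-772) were N-terminal 6xHis constructs from Sf9 cells.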

[3] = biological target: T1, Serine/threonine-protein kinase BRSK2 (Homo sapiens, UniProt Q8IWQ3); test: Inhibition of BrSK2 (unknown origin)
T1 sequence (Q8IWQ3 whole entry): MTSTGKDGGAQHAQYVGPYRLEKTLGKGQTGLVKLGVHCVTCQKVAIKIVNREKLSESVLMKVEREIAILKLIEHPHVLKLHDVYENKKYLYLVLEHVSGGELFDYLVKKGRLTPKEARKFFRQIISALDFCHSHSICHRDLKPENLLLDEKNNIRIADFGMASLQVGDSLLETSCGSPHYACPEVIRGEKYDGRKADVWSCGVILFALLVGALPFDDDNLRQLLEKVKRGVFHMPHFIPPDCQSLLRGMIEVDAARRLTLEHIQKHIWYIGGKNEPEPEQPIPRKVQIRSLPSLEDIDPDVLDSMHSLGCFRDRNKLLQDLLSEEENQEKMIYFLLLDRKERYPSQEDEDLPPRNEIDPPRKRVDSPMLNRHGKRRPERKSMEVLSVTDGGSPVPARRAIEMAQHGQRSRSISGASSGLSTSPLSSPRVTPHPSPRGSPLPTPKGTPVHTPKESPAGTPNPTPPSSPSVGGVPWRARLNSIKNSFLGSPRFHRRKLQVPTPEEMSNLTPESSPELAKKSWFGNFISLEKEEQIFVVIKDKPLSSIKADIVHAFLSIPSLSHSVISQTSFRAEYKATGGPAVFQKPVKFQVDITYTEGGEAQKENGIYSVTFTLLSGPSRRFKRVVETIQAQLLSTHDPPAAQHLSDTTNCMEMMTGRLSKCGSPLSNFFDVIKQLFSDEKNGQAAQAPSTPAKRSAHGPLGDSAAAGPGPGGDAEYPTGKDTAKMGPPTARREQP
Summary of the method: (§1)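 Kinase panel: 200 kinases were first screened at 1 μM inhibitor for percent inhibition. Those above 50% inhibition were then titrated for IC50. MgATP was fixed at the Km(app) determined for each enzyme.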

[4] = biological target: T2, Serine/threonine-protein kinase 17A (Homo sapiens, UniProt Q9UEE5); test: Inhibition of DRAK1 (unknown origin); summary of the method: as §1
T2 sequence (Q9UEE5 whole entry): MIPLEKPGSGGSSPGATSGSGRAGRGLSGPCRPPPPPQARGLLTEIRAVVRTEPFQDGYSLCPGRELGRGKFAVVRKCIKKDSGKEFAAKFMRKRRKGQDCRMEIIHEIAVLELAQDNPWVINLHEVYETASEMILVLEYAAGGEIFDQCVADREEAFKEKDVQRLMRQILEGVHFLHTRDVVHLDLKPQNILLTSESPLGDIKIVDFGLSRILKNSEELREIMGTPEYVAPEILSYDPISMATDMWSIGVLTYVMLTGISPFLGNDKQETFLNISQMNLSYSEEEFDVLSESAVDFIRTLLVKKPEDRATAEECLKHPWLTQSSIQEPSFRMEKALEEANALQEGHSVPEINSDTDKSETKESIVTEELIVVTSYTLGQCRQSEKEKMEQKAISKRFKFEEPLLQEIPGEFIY

[5] = biological target: T3, Tyrosine-protein kinase receptor UFO (Homo sapiens, UniProt P30530); test: Inhibition of Axl (unknown origin); summary of the method: as §1
T3 sequence (P30530 whole entry): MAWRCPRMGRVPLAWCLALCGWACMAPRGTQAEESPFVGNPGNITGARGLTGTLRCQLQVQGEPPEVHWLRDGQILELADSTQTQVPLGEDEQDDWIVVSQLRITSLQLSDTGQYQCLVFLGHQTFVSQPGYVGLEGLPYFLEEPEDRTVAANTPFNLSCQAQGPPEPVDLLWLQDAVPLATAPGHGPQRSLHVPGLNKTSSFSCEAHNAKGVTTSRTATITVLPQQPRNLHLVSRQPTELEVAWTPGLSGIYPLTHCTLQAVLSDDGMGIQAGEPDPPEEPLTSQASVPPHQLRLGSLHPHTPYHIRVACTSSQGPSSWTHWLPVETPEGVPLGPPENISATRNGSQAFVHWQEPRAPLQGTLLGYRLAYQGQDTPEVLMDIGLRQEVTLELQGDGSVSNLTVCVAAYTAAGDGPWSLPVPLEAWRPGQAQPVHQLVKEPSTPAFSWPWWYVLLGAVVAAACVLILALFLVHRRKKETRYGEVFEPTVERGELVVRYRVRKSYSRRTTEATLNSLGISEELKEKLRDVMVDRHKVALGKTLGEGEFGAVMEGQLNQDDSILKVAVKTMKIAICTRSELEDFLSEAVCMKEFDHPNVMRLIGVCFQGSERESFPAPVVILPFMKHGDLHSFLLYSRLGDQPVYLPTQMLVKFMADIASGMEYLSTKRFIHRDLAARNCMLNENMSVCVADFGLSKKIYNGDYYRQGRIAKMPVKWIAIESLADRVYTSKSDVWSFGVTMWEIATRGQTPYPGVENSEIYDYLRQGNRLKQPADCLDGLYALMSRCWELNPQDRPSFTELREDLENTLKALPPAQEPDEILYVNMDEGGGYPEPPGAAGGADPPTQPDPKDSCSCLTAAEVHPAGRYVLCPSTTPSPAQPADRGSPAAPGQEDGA

[6] = Antiinflammatory activity in human PBMC cells assessed as inhibition of LPS induced IL-6 production preincubated for 1 hr followed by LPS stimulation and measured after 16 hrs by MSD analysis; type: functional, cell-based
Summary of the method: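 Human PBMCs were pretreated with compound for 1 h (<1% DMSO final), then stimulated with LPS 100 ng/ml at 37°C. Cytokines in culture media were read by MSD 4-plex: TNFα at 4 h; IL-1β, IL-6 and IL-8 at 16 h. Data are means ±S.E.M. of two independent experiments in duplicate, three donors. IC50 by 4-parameter nonlinear regression.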

## Cc1ccc(-c2ccc3c(ccc4sc5c(c43)NC[C@@H](C)NC5=O)n2)cn1
[1]
  IC50: 148 nM
[2]
  IC50: > 1000 nM
[3]
  IC50: 90 nM
[4]
  IC50: 71 nM
[5]
  IC50: 428 nM
[6]
  IC50: 1400 nM
